This is an account of results in ChEMBL document CHEMBL3860103, “Antibacterial and Antibiofilm Activity of Cationic Small Molecules with Spatial Positioning of Hydrophobicity: An in Vitro and in Vivo Evaluation” (J Med Chem, 2016).

Activity calls are given as the source filed them.

Series [1] concerns Escherichia coli. The series can be described thus: Induction of membrane depolarization in Escherichia coli at 32 ug/ml after 0 to 20 mins by […] dye based assay. Type of series: functional. The gist of the method:
(§1)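 Membrane-potential dye DiSC3(5) taken up by S. aureus or E. coli; depolarization followed as rise in dye fluorescence after adding compounds at 32 µg/mL.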

In series [2] the test system is Staphylococcus aureus. The series can be described thus: Induction of membrane permeabilization in Staphylococcus aureus at 32 ug/ml after 0 to 20 mins by propidium iodide dye based assay. Type of series: functional. In a few lines:
(§2)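 Membrane permeabilization of S. aureus or E. coli followed as increase in propidium iodide fluorescence after adding compounds at 32 µg/mL.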

The test system of series [3] is Staphylococcus aureus. The series can be described thus: Antibacterial activity against Staphylococcus aureus incubated for 24 hrs. It is filed as functional. The gist of the method: (§3)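 Broth microdilution: 6 h cultures diluted to ~10^5 CFU/mL in medium; compounds 2-fold serially diluted in water, mixed 1:3 with bacterial suspension. Incubated 24 h, 37 °C; OD600 read. MIC = concentration with OD similar to medium-only control. Triplicate wells, experiments repeated at least twice.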

For series [4], the system named is Escherichia coli. The series can be described thus: Induction of membrane permeabilization in Escherichia coli at 32 ug/ml after 0 to 20 mins by propidium iodide dye based assay. Type of series: functional. In a few lines:
as §2

Series [5] relates to Staphylococcus aureus. The series can be described thus: Induction of membrane depolarization in Staphylococcus aureus at 32 ug/ml after 0 to 20 mins by […] dye based assay. Type of series: functional. In a few lines:
as §1

Series [6] is described as follows: Induction of hemolysis in human RBC incubated for 1 hr. Particulars: red blood cells. Type of series: cell-based, Erythrocyte. The gist of the method: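 Washed human RBCs from heparinized blood, 5 vol% in PBS, mixed 3:1 with serially diluted compounds; 1 h at 37 °C. Centrifuged; supernatant A540 read. Hemolysis % = (A−A0)/(Atotal−A0)×100, with water as 0% and 0.1 vol% Triton X-100 as full lysis.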

Series [7] can be described thus: Selectivity index, ratio of HC50 for induction of hemolysis in human RBC to MIC for Staphylococcus aureus.
In series [8] the test system is Escherichia coli. The series can be described thus: Antibacterial activity against Escherichia coli incubated for 24 hrs. Type of series: functional. The gist of the method: as §3
The nature of series [9]: Selectivity index, ratio of HC50 for induction of hemolysis in human RBC to MIC for Escherichia coli.
Series [10] concerns Staphylococcus aureus. The series can be described thus: Antibacterial activity against methicillin-resistant Staphylococcus aureus incubated for 24 hrs. It is filed as functional. The gist of the method:
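MRSA (ATCC 33591) from a 6 h culture (~10^9 CFU/mL), diluted to ~10^5 CFU/mL in medium. Compounds in water, 2-fold serial dilutions, combined with the bacteria at 1:3 by volume and incubated 24 h at 37 °C. OD600 read. MIC is the lowest concentration whose OD matches the media-only control. Triplicate wells; experiments repeated at least twice.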

The subject of series [11] is Staphylococcus aureus. Put plainly: Antibacterial activity against Staphylococcus aureus infected in BALB/c mouse model of superficial skin infection and biofilm formation assessed as reduction in bacterial load in skin at 40 mg/kg applied topically once daily for 4 days and measured 18 hrs after last dose by FEI field emission scanning electron microscopy relative to un-treated control. Type of series: functional, organism-based. In a few lines:
(§4)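 Female BALB/c mice (6–8 weeks, 18–22 g) made neutropenic with cyclophosphamide i.p. (150 mg/kg, then 100 mg/kg 3 days later), anesthetized, backs shaved, wounded and infected with MRSA ATCC 33591. After 24 h biofilm formation, 40 mg/kg applied topically to wound once daily for 4 days (n = 5/group; untreated control). Skin collected 18 h after last dose for CFU/g; portions formalin-fixed for SEM.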

Series [12] concerns Staphylococcus aureus. Put plainly: Antibacterial activity against Staphylococcus aureus infected in BALB/c mouse model of superficial skin infection and biofilm formation assessed as reduction in bacterial load in skin at 40 mg/kg applied topically once daily for 4 days and measured 18 hrs after last dose. Type of series: functional. The gist of the method:
as §4

The nature of series [13]: Toxicity in HEK293 cells assessed as induction of cell death at 64 ug/ml incubated for 24 hrs by calcein AM and propidium iodide dye based fluorescence microscopy. Particulars: human, hek293, 24 h. In a few lines:
(§5)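 HEK 293 cells seeded ~10^4 cells/well, treated with compounds for 24 h (16, 32 or 64 µg/mL); 0.1% Triton X positive, untreated negative control. Stained with calcein AM (2 µM) and PI (4.5 µM) 15 min at 37 °C, 5% CO2; imaged by fluorescence microscopy, 20X objective.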

Series [14] in a line: Toxicity in HEK293 cells assessed as cell density level at 16 ug/ml incubated for 24 hrs by calcein AM and propidium iodide dye based fluorescence microscopy. The conditions noted are these: human, hek293, 24 h. In a few lines:
as §5

Series [15] in a line: Toxicity in HEK293 cells assessed as partial induction of cell death at 32 ug/ml incubated for 24 hrs by calcein AM and propidium iodide dye based fluorescence microscopy. The conditions noted are these: human, hek293, 24 h. The gist of the method: as §5
In series [16] the test system is Staphylococcus aureus. Put plainly: Induction of biofilm disruption in Staphylococcus aureus after 24 hrs by confocal laser-scanning microscopy. Type of series: functional. In a few lines: (§6)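 Biofilms grown on glass coverslips from ~10^5 CFU/mL: S. aureus in nutrient medium + 1% glucose + 1% NaCl, 24 h; E. coli in M9 + 0.5% glycerol + 0.02% casamino acid, 72 h; stationary, 37 °C. After PBS wash, treated 24 h at 37 °C with 32 µg/mL in the same medium; media-only control. Stained with SYTO 9 (5 µM), imaged by confocal microscopy.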

The test system of series [17] is Escherichia coli. The series can be described thus: Induction of biofilm disruption in Escherichia coli after 24 hrs by confocal laser-scanning microscopy. It is filed as functional. In a few lines:
as §6

As to `CCCCCCCCNC(=O)C[N+](C)(C)CCCCCC[N+](C)(C)CC(=O)NCCCCCCCC.[Br-].[Br-]`, the outcome in [1], in series [2], in [4] and in series [5] was Active. The results for the minimum inhibitory concentration (MIC) in series [3], in series [8] and in series [10] were 2 µg/mL, 6 µg/mL and 4 µg/mL, respectively. For the same compound, in series [6], the 50% haemolytic concentration (HC50) at 1 h amounted to 300 µg/mL. Besides, the Selectivity Index in series [7] was 150; in [9], 50.

For the compound `CCCCCCNC(=O)C[N+](C)(C)CCCCCC[N+](C)(C)CC(=O)NCCCCCC.[Br-].[Br-]`, the figures for the minimum inhibitory concentration (MIC) in series [3], in series [8] and in series [10] were 62.5 µg/mL, 125 µg/mL and 125 µg/mL, respectively. The HC50 at 1 h in series [6] was greater than 1000 µg/mL.

Turning to `CCCCCCCCNC(=O)C[N+](C)(C)CC[N+](C)(C)CC(=O)NCCCCCCCC.[Br-].[Br-]`, the MIC in series [3] came to 2 µg/mL; in series [8] it was 8 µg/mL; in series [10] it was 3.9 µg/mL. The HC50 at 1 h in series [6] was found to be 350 µg/mL.

Consider `CCCCCCCCNC(=O)C[N+](C)(C)CCCCCCCCCC[N+](C)(C)CC(=O)NCCCCCCCC.[Br-].[Br-]`, for which the minimum inhibitory concentration (MIC) in series [3] was 1 µg/mL; in series [8], 1 µg/mL; in [10], 2 µg/mL. This compound also registered an HC50 at 1 h in series [6] of 100 µg/mL.

As to `CC(=O)O[C@H]1C[C@@]2(C)[C@@H](C[C@@H](O)[C@H]3[C@@]4(C)CC[C@@H](O)[C@@H](C)[C@@H]4CC[C@@]32C)/C1=C(\CCC=C(C)C)C(=O)O` [FUSIDIC ACID], the outcome in series [11] was Active. The Activity in series [12] was 2.2 log10CFU/g.

Regarding `CCCCCCNC(=O)C[N+](C)(C)CCCCCCCC[N+](C)(C)CC(=O)NCCCCCC.[Br-].[Br-]`, the minimal inhibitory concentration (MIC) in series [3] was determined as 16 µg/mL; in series [8], 31 µg/mL; in series [10] it was 31 µg/mL. Further, in series [6], the HC50 at 1 h is greater than 1000 µg/mL.

For `CCCCCCCCNC(=O)C[N+](C)(C)CCCCCCCC[N+](C)(C)CC(=O)NCCCCCCCC.[Br-].[Br-]`, the result in series [1], in series [2], in series [4] and in series [5] was Active. In addition, the minimum inhibitory concentration (MIC) in series [3] was found to be 1 µg/mL; in [8], 2 µg/mL; in series [10], 2 µg/mL. This compound also registered an HC50 at 1 h in series [6] of 212 µg/mL. Moreover, the Activity entry in series [13], in series [14] and in [15] was “Toxic” in each case. The Selectivity Index in series [7] was 182; in series [9], 106.

Turning to `CCCCCCCCCCNC(=O)C[N+](C)(C)CCCCCCCC[N+](C)(C)CC(=O)NCCCCCCCCCC.[Br-].[Br-]`, the MIC in [3] was 2 µg/mL; in [8] it was 4 µg/mL; in series [10] it was 2 µg/mL. In [6], the 50% haemolytic concentration (HC50) at 1 h was 55 µg/mL.

Regarding `CCCCCCCCNC(=O)C[N+](C)(C)CCCCCCCCCCCC[N+](C)(C)CC(=O)NCCCCCCCC.[Br-].[Br-]`, the MIC in series [3] was 1 µg/mL; in [8], 2 µg/mL; in series [10] it was 1 µg/mL. The same compound displayed an HC50 at 1 h in series [6] of 65 µg/mL.

Take `CCCCCCNC(=O)C[N+](C)(C)CC[N+](C)(C)CC(=O)NCCCCCC.[Br-].[Br-]`: the MIC in series [3] worked out at 125 µg/mL; in [8], 250 µg/mL; in [10], 250 µg/mL. The compound further showed an HC50 at 1 h in series [6] greater than 1000 µg/mL.

Take `CCCCCCCCNC(=O)C[N+](C)(C)CCCC[N+](C)(C)CC(=O)NCCCCCCCC.[Br-].[Br-]`: the figures for the minimal inhibitory concentration (MIC) in [3], in [8] and in [10] were 2 µg/mL, 8 µg/mL and 3.9 µg/mL, respectively. Further, the HC50 at 1 h in series [6] was 310 µg/mL.

Consider `CCCCCCCCCCNC(=O)C[N+](C)(C)CCCCCCCCCC[N+](C)(C)CC(=O)NCCCCCCCCCC.[Br-].[Br-]`, for which the minimal inhibitory concentration (MIC) was found to be 4 µg/mL in series [3], 8 µg/mL in series [8] and 4 µg/mL in series [10]. In series [6], this compound returned a concentration for 50% haemolysis (HC50) at 1 h of 55 µg/mL.

In the case of `CCCCCCCCCCNC(=O)C[N+](C)(C)CC[N+](C)(C)CC(=O)NCCCCCCCCCC.[Br-].[Br-]`, the result in series [1], in series [2], in series [4] and in series [5] was Active. The minimum inhibitory concentration (MIC) in [3] stood at 2 µg/mL; in series [8], 4 µg/mL; in series [10], 2 µg/mL. The HC50 at 1 h in series [6] was 65 µg/mL. Further, the values for the Selectivity Index in series [7] and in [9] were 32 and 16, respectively.

`CCCCCCCCCC[N+](C)(C)CCCCCCCCCC`: the MBEC result in [16] and in [17] was “Active” each time.

With `CCCCCCNC(=O)C[N+](C)(C)CCCC[N+](C)(C)CC(=O)NCCCCCC.[Br-].[Br-]`, the minimum inhibitory concentration (MIC) amounted to 62.5 µg/mL in series [3], 125 µg/mL in series [8] and 125 µg/mL in [10]. For the same compound, the HC50 at 1 h in [6] was greater than 1000 µg/mL.

In the case of `CCCCCCCCCCCCCC[N+](C)(C)Cc1ccccc1`, the MBEC entry in [16] and in series [17] was “Active” in each case.

As to “N,N,N-trimethylhexadecan-1-aminium bromide”, the MBEC entry in series [16] and in series [17] was “Active” each time.

Turning to `CCCCCCCCCCNC(=O)C[N+](C)(C)CCCCCCCCCCCC[N+](C)(C)CC(=O)NCCCCCCCCCC.[Br-].[Br-]`, the minimum inhibitory concentration (MIC) came out at 31 µg/mL in series [3], 500 µg/mL in series [8] and 62 µg/mL in [10]. In addition, in series [6], the HC50 at 1 h came to 50 µg/mL.

Regarding `CCCCCCNC(=O)C[N+](C)(C)CCCCCCCCCC[N+](C)(C)CC(=O)NCCCCCC.[Br-].[Br-]`, the result in series [1], in series [2], in series [4] and in series [5] was Active. Further, the minimum inhibitory concentration (MIC) amounted to 4 µg/mL in [3], 6 µg/mL in [8] and 4 µg/mL in series [10]. Also, in series [6], the HC50 at 1 h is greater than 1000 µg/mL. In addition, the Selectivity Index in series [7] is 310; in series [9] it was 207.

Consider `CCCCCCCCCCNC(=O)C[N+](C)(C)CCCCCC[N+](C)(C)CC(=O)NCCCCCCCCCC.[Br-].[Br-]`, for which the MIC in series [3], in [8] and in series [10] was 2 µg/mL each time. The HC50 at 1 h in series [6] amounted to 58 µg/mL.

What is called MIC is the smallest concentration in the dilution series that meets the test's criterion for growth inhibition. A higher MIC goes with a less susceptible organism. By HC50 is commonly meant the concentration that lyses half of the red blood cells.
